Experimental findings from ChEMBL document CHEMBL1148866, “Design and synthesis of beta-methoxyacrylate analogues via click chemistry and biological evaluations” (2007) are described below.

What all share (assay type): functional
The subject of one assay is Alternaria brassicicola. The assay can be described thus: Antifungal activity against Alternaria brassicola. In short, it runs like this: (§1)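 MIC determined in 96-well plates. 1-mm diameter mycelial pieces were incubated in Czapek Dox minimal medium across a range of compound concentrations, and the MIC was read from mycelial growth.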
For assay [1], the system named is Simplicillium lamellicola. The assay can be described thus: Antifungal activity against Verticillium lamellicola. In short, it runs like this:
as §1

The test system of the next assay is Fusarium oxysporum. The assay can be described thus: Antifungal activity against Fusarium oxysporum. The procedure, abridged:
as §1

A further assay has as its system Aspergillus flavus. The assay can be described thus: Antifungal activity against Aspergillus flavus. The procedure, abridged:
as §1

Another assay has as its system Radish. The assay can be described thus: Effect on growth of Raphanus sativus assessed as length of hypocotyl at 50 ug/mL by seed germination assay.
The test system of another assay is Alternaria brassicae. The assay can be described thus: Antifungal activity against Alternaria brassicae. The procedure, abridged:
as §1

Converted amounts (≈) assume the structure as drawn.

`CO/C=C(/C(=O)OC)c1cc(Cl)ccc1Cn1cc(C2=CCCCC2)nn1`: the MIC in the assay with Alternaria brassicicola was 1000 µg/mL (≈ 2580 µM); in assay [1], 1500 µg/mL (≈ 3870 µM); with Fusarium oxysporum it was 1500 µg/mL (≈ 3870 µM); with Aspergillus flavus, greater than 1500 µg/mL; against Alternaria brassicae, 1000 µg/mL (≈ 2580 µM). Also, in the assay with Radish, the Activity stood at 14 mm.
As to `CO/C=C(/C(=O)OC)c1cc(Cl)ccc1Cn1cc(-c2ccccc2)nn1`, the MIC against Alternaria brassicicola was 1000 µg/mL (≈ 2610 µM); in assay [1] it was 1500 µg/mL (≈ 3910 µM); in the assay with Fusarium oxysporum it was 1000 µg/mL (≈ 2610 µM); with Aspergillus flavus, greater than 1500 µg/mL; with Alternaria brassicae, 1000 µg/mL (≈ 2610 µM). For the same compound, in the assay on Radish, the Activity turned out to be 18.8 mm.
As to `CO/C=C(/C(=O)OC)c1ccccc1Oc1cc(Oc2ccccc2C#N)ncn1` [AZOXYSTROBIN], the Activity in the assay with Radish is reported as 2 mm.
On to `CO/C=C(/C(=O)OC)c1cc(Cl)ccc1Cn1cc(S(=O)(=O)c2ccc(C)cc2)nn1`, for which the MIC came out at 500 µg/mL (≈ 1080 µM) in the assay on Alternaria brassicicola; 500 µg/mL (≈ 1080 µM) in assay [1]; 500 µg/mL (≈ 1080 µM) in the assay on Fusarium oxysporum; 500 µg/mL (≈ 1080 µM) with Aspergillus flavus; 400 µg/mL (≈ 866 µM) with Alternaria brassicae. The Activity in the assay with Radish worked out at 30.7 mm.
Consider `C#CS(=O)(=O)c1ccc(C)cc1`, for which the MIC (in the assay on Alternaria brassicicola; in assay [1]; with Fusarium oxysporum; in the assay on Aspergillus flavus; in the assay with Alternaria brassicae) was 4 µg/mL (≈ 22.2 µM) throughout. Besides, the Activity with Radish was 56.2 mm.
In the case of `CO/C=C(/C(=O)OC)c1cc(Cl)ccc1Cn1cc(-c2ccccc2C=O)nn1`, the MIC against Alternaria brassicicola came to 1000 µg/mL (≈ 2430 µM); in assay [1] it was 1000 µg/mL (≈ 2430 µM); in the assay on Fusarium oxysporum, 1000 µg/mL (≈ 2430 µM); in the assay on Aspergillus flavus, 1500 µg/mL (≈ 3640 µM); with Alternaria brassicae, 1000 µg/mL (≈ 2430 µM). In the assay on Radish, the Activity worked out at 25 mm.

Broadly, the MIC is the least concentration at which growth counts as inhibited. The low end stands for a more susceptible organism, the high end for a less susceptible organism.
